These results are taken from ChEMBL document CHEMBL2177003, “Development of target protein-selective degradation inducer for protein knockdown” (Bioorg Med Chem, 2011).

Active and inactive are the calls of the source. The rule behind the calls is not given here.

Experiment [1] deals with HT-1080. Nature of the experiment: Induction of apoptosis in human HT1080 cells assessed as activation of caspase 3/7 at 30 uM after 24 hrs by fluorescence assay in presence of etoposide. It is filed as functional, cell-based. An outline of the steps: (§1)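 HT1080 cells seeded at 2 × 10⁴/well, grown 24 h, then compounds added for 24 h with or without 30 μg/mL etoposide. Caspase-3/7 homogeneous reagent added, 10 h at room temperature. Fluorescence read at ex 485/em 535 nm and expressed as fold change in caspase activity. Means of triplicates; ANOVA with Bonferroni-type multiple t test.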

Experiment [2] deals with IMR-32. Nature of the experiment: Inhibition of cell proliferation in human IMR32 cells after 72 hrs by Alamarblue assay. It is filed as functional, cell-based. An outline of the steps:
(§2)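 Cells (IMR-32, HT1080 or MCF-7) seeded at 2 × 10⁴/well and grown 24 h at 37 °C. Compounds at various concentrations added for 0–72 h at 37 °C, 5% CO₂. AlamarBlue then added for 3 h at 37 °C. Fluorescence read at ex 540/em 590 nm and converted to percentage cell growth.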
On the technique in general: The colour change of resazurin is a common sign of viable cells or microbes.

Experiment [3] concerns the target T1, Complex of retinoic acid binding (CRABPII) and inhibitor of apoptosis (cIAP1) proteins (Homo sapiens) (UniProt P29373+Q13490). As to the kind of experiment: Binding affinity to Flag-tagged cIAP1/CRABP2 expressed in human HT1080 cells assessed as induction in CRABP-2 degradation at 1 uM after 6 hrs by Western blot analysis. The format is cell-based. Particulars: HT-1080. An outline of the steps:
(§3)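 FLAG-tagged IAP-expressing HT1080 cells (1 × 10⁶), RPMI 1640 with 10% heat-inactivated FBS at 37 °C, 5% CO₂, treated for the stated period in medium with 10% FBS. SDS lysates equalized by BCA, resolved on 10–20% SDS–PAGE, PVDF, skim-milk block. Probed for CRABP-II, cIAP1, FLAG and β-actin with HRP secondaries, visualized by enhanced chemiluminescence.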
In general terms: Immunoblotting shows a protein as a band on a membrane.

In a further experiment the test system is MCF7. Nature of the experiment: Inhibition of cell proliferation in human MCF7 cells at 1 to 30 uM after 72 hrs by Alamar blue assay. The format is functional, cell-based. An outline of the steps:
as §2

Experiment [4] has as its target T1, Complex of retinoic acid binding (CRABPII) and inhibitor of apoptosis (cIAP1) proteins (Homo sapiens). Nature of the experiment: Binding affinity to Flag-tagged cIAP1/CRABP2 expressed in human HT1080 cells assessed as induction in CRABP-2 degradation at 1 uM after 6 hrs by Western blot analysis in presence of proteasome inhibitor MG132. The conditions noted are these: HT-1080. It is filed as cell-based. An outline of the steps: (§4)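 HT1080 cells expressing FLAG-tagged cIAP1 were pretreated with proteasome inhibitor (MG132 or lactacystin), then given 1 μM degrader for 6 h. CRABP-II read by Western blot: SDS lysates equalized by BCA, 10–20% SDS–PAGE, PVDF, ECL.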

Experiment [5] relates to HT-1080. As to the kind of experiment: Induction of apoptosis in human HT1080 cells assessed as activation of caspase 3/7 at 30 uM after 24 hrs by fluorescence assay. It is filed as functional, cell-based. An outline of the steps:
as §1

Experiment [6] concerns the target T1, Complex of retinoic acid binding (CRABPII) and inhibitor of apoptosis (cIAP1) proteins (Homo sapiens). As to the kind of experiment: Binding affinity to Flag-tagged cIAP1/CRABP2 expressed in human MCF7 cells assessed as reduction in CRABP2 level at 0.1 uM to 1 uM after 6 hrs by Western blot analysis. The format is cell-based.
For experiment [7] the target is unchanged. As to the kind of experiment: Binding affinity to Flag-tagged cIAP1/CRABP2 expressed in human HT1080 cells assessed as formation of ternary complex by GST-pull down assay. The format is cell-based. The conditions noted are these: HT-1080.
Experiment [8] shares this target. Nature of the experiment: Binding affinity to Flag-tagged cIAP1/CRABP2 expressed in human IMR32 cells assessed as reduction in CRABP-2 level at 1 to 10 uM after 24 hrs by Western blot analysis. The conditions noted are these: IMR-32.
Experiment [9] has as its system HT-1080. Nature of the experiment: Inhibition of cell proliferation in human HT1080 cells at 1 to 30 uM after 72 hrs by Alamar blue assay. The format is functional, cell-based. Put shortly:
as §2

Experiment [10] concerns the target T1, Complex of retinoic acid binding (CRABPII) and inhibitor of apoptosis (cIAP1) proteins (Homo sapiens). As to the kind of experiment: Binding affinity to Flag-tagged cIAP1/CRABP2 expressed in human HT1080 cells assessed as induction in CRABP-2 degradation after 6 hrs by Western blot analysis. The format is cell-based. Particulars: HT-1080. An outline of the steps:
as §3

Experiment [11] concerns IMR-32. As to the kind of experiment: Induction of apoptosis in human IMR32 cells assessed as activation of caspase 3/7 at 30 uM after 24 hrs by fluorescence assay. It is filed as functional, cell-based. An outline of the steps: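 IMR-32 cells seeded at 2 × 10⁴/well, grown 24 h, then exposed to compounds for 24 h. Caspase-3/7 homogeneous reagent added, 0.5 h at room temperature. Fluorescence read at ex 485/em 535 nm and expressed as fold change over control. Means of triplicates; ANOVA with Bonferroni-type multiple t test.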

Experiment [12] has as its target T1, Complex of retinoic acid binding (CRABPII) and inhibitor of apoptosis (cIAP1) proteins (Homo sapiens). Nature of the experiment: Binding affinity to Flag-tagged cIAP1/CRABP2 expressed in human HT1080 cells assessed as induction in CRABP-2 degradation after 48 hrs by Western blot analysis. It is filed as cell-based. Particulars: HT-1080. Put shortly:
as §3

For experiment [13] the target is unchanged. As to the kind of experiment: Binding affinity to Flag-tagged cIAP1/CRABP2 expressed in human HT1080 cells assessed as induction in CRABP-2 degradation at 1 uM after 6 hrs by Western blot analysis in presence of MeBS. The conditions noted are these: HT-1080. It is filed as cell-based.
For experiment [14], the system named is HT-1080. As to the kind of experiment: Induction of apoptosis in human HT1080 cells at 1 to 30 uM after 24 hrs by lactate dehydrogenase assay in presence of etoposide. It is filed as functional, cell-based. Put shortly:
(§5)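 HT1080 cells seeded at 2 × 10⁴/well, grown 24 h at 37 °C, then exposed to compounds for 24 h with or without 30 μg/mL etoposide. LDH release measured with a non-radioactive cytotoxicity kit; lysis-buffer wells served as high control. Substrate 30 min at room temperature, stopped, A490 read. Means of triplicates.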

Experiment [15] concerns the target T1, Complex of retinoic acid binding (CRABPII) and inhibitor of apoptosis (cIAP1) proteins (Homo sapiens). As to the kind of experiment: Binding affinity to Flag-tagged cIAP1/CRABP2 expressed in human HT1080 cells assessed as induction in CRABP-2 degradation at 1 uM after 6 hrs by Western blot analysis in presence of proteasome inhibitor lactacystin. Particulars: HT-1080. It is filed as cell-based. Put shortly:
as §4

Experiment [16] has the same target. Nature of the experiment: Binding affinity to Flag-tagged cIAP1/CRABP2 expressed in human IMR32 cells assessed as reduction in MycN level at 1 to 10 uM after 48 hrs by Western blot analysis. The format is cell-based. Particulars: IMR-32.
Experiment [17] has the same target. Nature of the experiment: Binding affinity to Flag-tagged cIAP1/CRABP2 expressed in human HT1080 cells assessed as induction in cIAP1 degradation at 30 uM after 6 hrs by Western blot analysis. The format is cell-based. The conditions noted are these: HT-1080. Put shortly: as §3
Experiment [18] shares this target. Nature of the experiment: Binding affinity to Flag-tagged cIAP1/CRABP2 expressed in human HT1080 cells assessed as induction in cIAP1 degradation at 0.1 to 10 uM after 6 hrs by Western blot analysis. Particulars: HT-1080. It is filed as cell-based. Put shortly: as §3
Experiment [19] shares this target. As to the kind of experiment: Binding affinity to Flag-tagged cIAP1/CRABP2 expressed in human HT1080 cells assessed as reduction in CRABP2 level at 0.1 uM to 1 uM after 6 hrs by Western blot analysis. It is filed as cell-based. The conditions noted are these: HT-1080. An outline of the steps: as §3
Experiment [20] has the same target. As to the kind of experiment: Binding affinity to Flag-tagged cIAP1/CRABP2 expressed in human HT1080 cells assessed as induction in CRABP-2 degradation at 0.1 to 10 uM after 6 hrs by Western blot analysis. Particulars: HT-1080. It is filed as cell-based. An outline of the steps: as §3
Experiment [21] deals with HT-1080. As to the kind of experiment: Induction of apoptosis in human HT1080 cells at 1 to 30 uM after 24 hrs by lactate dehydrogenase assay. It is filed as functional, cell-based. Put shortly: as §5
The subject of experiment [22] is IMR-32. Nature of the experiment: Inhibition of cell proliferation in human IMR32 cells at 1 to 30 uM after 72 hrs by Alamarblue assay. The format is functional, cell-based. Put shortly: as §2
Experiment [23] relates to HT-1080. As to the kind of experiment: Induction of apoptosis in human HT1080 cells after 24 hrs by lactate dehydrogenase assay in presence of etoposide. It is filed as functional, cell-based. Put shortly: as §5
For experiment [24], the target named is Baculoviral IAP repeat-containing protein 2 (Homo sapiens) (UniProt Q13490). Nature of the experiment: Induction of auto-degradation of Flag-tagged cIAP1 expressed in HT1080 cells at […] by Western blot analysis. Particulars: HT-1080. It is filed as cell-based.
Chain of Baculoviral IAP repeat-containing protein 2 (Homo sapiens) (Q13490 whole entry): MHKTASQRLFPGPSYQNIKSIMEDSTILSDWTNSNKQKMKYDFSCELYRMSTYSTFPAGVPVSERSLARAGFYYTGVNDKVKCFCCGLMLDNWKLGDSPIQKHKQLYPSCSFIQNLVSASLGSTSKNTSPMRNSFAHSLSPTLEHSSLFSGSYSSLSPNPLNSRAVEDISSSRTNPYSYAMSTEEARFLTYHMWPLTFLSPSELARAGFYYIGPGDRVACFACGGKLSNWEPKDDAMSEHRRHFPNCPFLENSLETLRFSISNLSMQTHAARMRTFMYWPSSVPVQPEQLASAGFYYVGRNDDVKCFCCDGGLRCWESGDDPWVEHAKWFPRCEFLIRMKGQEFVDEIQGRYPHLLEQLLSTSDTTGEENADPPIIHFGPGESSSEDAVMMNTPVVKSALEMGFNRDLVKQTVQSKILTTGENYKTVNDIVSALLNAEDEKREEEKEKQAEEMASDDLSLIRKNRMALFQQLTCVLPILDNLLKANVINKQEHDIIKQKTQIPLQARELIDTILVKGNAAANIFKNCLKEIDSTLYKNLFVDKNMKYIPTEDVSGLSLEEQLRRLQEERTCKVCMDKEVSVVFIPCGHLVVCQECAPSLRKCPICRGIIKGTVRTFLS
The test system of a further experiment is XIAP (Homo sapiens). As to the kind of experiment: Binding affinity to Flag-tagged XIAP expressed in HT1080 cells assessed as degradation of XIAP at 0.1 to 10 uM after 6 hrs by Western blot analysis. Particulars: HT-1080.
Experiment [25] deals with Baculoviral IAP repeat-containing protein 2 (Homo sapiens) (UniProt Q13490). As to the kind of experiment: Induction of auto-degradation of Flag-tagged cIAP1 expressed in HT1080 cells at 0.1 to 10 uM by Western blot analysis. It is filed as cell-based. The conditions noted are these: HT-1080. Put shortly:
as §3

For experiment [26] the target is unchanged. As to the kind of experiment: Inhibition of MeBS-induced degradation of Flag-tagged cIAP1 expressed in HT1080 cells at 100 to 1000 uM by Western blot analysis. It is filed as cell-based. Particulars: HT-1080.
For experiment [27] the target is unchanged. As to the kind of experiment: Induction of degradation of Flag-tagged cIAP1 expressed in HT1080 cells at […] by Western blot analysis in presence of MG132. The format is cell-based. Particulars: HT-1080.
Experiment [28] concerns the target T1, Complex of retinoic acid binding (CRABPII) and inhibitor of apoptosis (cIAP1) proteins (Homo sapiens). As to the kind of experiment: Binding affinity to Flag-tagged cIAP1/CRABP2 expressed in human HT1080 cells assessed as induction in CRABP-2 degradation after 12 hrs by Western blot analysis. It is filed as cell-based. The conditions noted are these: HT-1080. Put shortly:
as §3

As to `CC1=C(/C=C/C(C)=C/C=C/C(C)=C/C(=O)O)C(C)(C)CC/C1=N\OCC(=O)NCCOCCOCCNC(=O)[C@H](CC(C)C)NC(=O)[C@@H](O)[C@H](N)Cc1ccccc1`, the result (in the experiment on HT-1080 [1]; in the experiment with MCF7; in experiment [4]; in the experiment on HT-1080 [5]; with HT-1080 [9]; in experiment [13]) was inactive. The outcome (in the experiment on HT-1080 [14]; in experiment [15]; in [17]; in experiment [18]) was inactive. The inhibition result with IMR-32 [2] is “Dose-dependent effect”. Also, the result (in experiment [3]; in [6]; in [7]; in [8]; in the experiment with IMR-32 [11]; in [12]) was Active. Also, the result in [16] and in [19] was Active. Besides, the Activity entry in experiment [10] was “Dose-dependent effect”.
For `CC1=C(/C=C/C(C)=C/C=C/C(C)=C/C(=O)O)C(C)(C)CC/C1=N\OCC(=O)NCCOCCOCCNC(=O)[C@H](CC(C)C)NC(=O)CCCc1ccccc1`, the result in experiment [7], in experiment [20] and in [18] was inactive.
`COC(=O)[C@H](CC(C)C)NC(=O)[C@@H](O)[C@H](N)Cc1ccccc1`: the outcome in the experiment on HT-1080 [1] was Active. Also, the result in the experiment with HT-1080 [5], with IMR-32 [11] and in the experiment on HT-1080 [21] was inactive. The inhibition entry in the experiment with IMR-32 [22] is “inactive”. In addition, in the experiment on HT-1080 [23], the Activity entry is “Dose-dependent effect”.
With `CNC(=O)[C@H](CC(C)C)NC(=O)[C@@H](O)[C@H](N)Cc1ccccc1`, the outcome (in experiment [24]; with XIAP (Homo sapiens); in [25]; in the experiment with IMR-32 [11]; in experiment [27]) was inactive. Besides, the inhibition result with IMR-32 [22] is “inactive”. For the same compound, in experiment [26], the inhibition entry was “Active”.
Consider `CC1=C(/C=C/C(C)=C/C=C/C(C)=C/C(=O)O)C(C)(C)CC/C1=N\OCC(=O)NCCOCCOCCOC(=O)[C@H](CC(C)C)NC(=O)[C@@H](O)[C@H](N)Cc1ccccc1`, for which the outcome (in the experiment on HT-1080 [1]; in experiment [28]) was Active. Besides, the outcome with HT-1080 [5] and with HT-1080 [21] was inactive. For the same compound, the Activity entry in the experiment on HT-1080 [23] was “Dose-dependent effect”.
On to `CNC(=O)[C@H](CC(C)C)NC(=O)CCCc1ccccc1`, for which the outcome in experiment [25] was inactive.
